# Compound activity as filed in PubChem BioAssay.
# Cneo AK release: Cryptococcus neoformans cell lysis inducers, primary screen, AK release luminescence, single concentration; C. neoformans lysis, adenylate kinase release luminescence, 4 h; normalised: neutral wells 0, clomiphene wells 100; lysis activity, % at 15 µM; 360,000 tested, 0.2% active; AID 651654, 2012;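 active means mean lysis activity across replicates of at least 80%, whatever share of replicates individually reach that level; inactive means mean lysis activity below 80%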
#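 Assay system: C. neoformans cells. Amount: yeast cell density of 5 × 10^6 cells/mL. Technique: AK luminescence. Buffer or medium: YPD. Times: static 4 h at 37 °C with compound, 1 h detection. Dosing: single-point compound dose. Read-out: lysis from increased AK signal.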
# SUMO Mot1 rescue: yeast Mot1-301 growth rescue at high temperature, primary screen, SUMOylation pathway inhibitor project, S. cerevisiae, ATP luminescence, 38.5C | growth rescue, % at 18.8 µM | S. cerevisiae Mot1-301 growth rescue; percent above DMSO median, 100 means doubled | AID 2716, 2010 | 320,000 tested, 1% active;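 active means every valid replicate shows activation above 250% relative to neutral control wells; inactive means the rest, any valid replicate at or below 250%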;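 further: OY570 slx delta 5 strain wells were the positive control but not used for scaling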
# Statin myotox sup: suppressors of statin myotoxicity in C2C12 myotubes, primary screen, cell-based, single point, plate reader; C2C12 myotubes + simvastatin, ATP luminescence, 48 h; scaled: DMSO 0, geranylgeraniol control 100; rescue of ATP level, % at 7.49 µM; 330,000 tested, 0.78% active;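 active means mean ATP rescue above about 67%, or every replicate alone reaching that limit, limit read from the data, passing the limit was not always enough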;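 further: myotubes were challenged with 10 µM simvastatin during compound exposure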
# Yeast Mot1 SUMO: growth restoration of Mot1-301 yeast on galactose, dose response, SUMO pathway inhibitor project, whole organism, S. cerevisiae, ATP luminescence, cherry-picked samples; shares compounds with SUMO Mot1 rescue; S. cerevisiae Mot1-301 galactose growth, 24 h; -100 = growth of slx-deleted rescue strain; growth activity, percent, % at 42 µM; 2,300 tested, under 10 active; AID 493004, 2010;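 active means Signal drops as the depositor expects, and the fitted half-maximal dose is no more than ten times the top valid tested dose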;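 further: more negative values mean stronger growth rescue toward the control strain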
# * hit, by the source's call; / = no result given; + = active, no number. In the library only some 1.5% were active in any assay of this set; here they are far more common.
SMILES,Cneo AK release,SUMO Mot1 rescue,Statin myotox sup,Yeast Mot1 SUMO
Cc1ccc(O)c(-c2cc(-c3ccccc3F)[nH]n2)c1,/,77,/,/
CCCN1CCN(CC(=O)Nc2nc3ccccc3s2)CC1,1,131,6,/
Clc1ccc(OCCCCN2CCCCC2)cc1,-1,37,-6,/
Cc1ccnc(SCC(=O)Nc2cc(C)on2)n1,-2,-2,/,/
CNC(=O)C[C@H]1CC[C@H]2[C@@H](COC[C@H](O)CN2C(=O)Nc2cccc(OC)c2)O1,-2,/,3,/
O=C(C[C@H]1CC[C@@H]2[C@H](COC[C@@H](O)CN2Cc2nccs2)O1)NCc1ccccc1F,52,/,6,/
C=CCSc1nnc2c(n1)[nH]c1c(C)cccc12,8,532*,-13,-1
CCCN(CC1CC1)C(=O)COc1ccccc1C(=O)NCc1ccccc1,/,802*,-22,1
Cc1cc(C(=O)COc2cccc3cccnc23)c(C)n1C,1,598*,0,0
CCOc1ccc(Br)cc1S(=O)(=O)N1CCC(C(N)=O)CC1,5,438*,0,0
COCC(=O)N(C)C[C@@H]1Oc2cc(C#C[C@@H](C)O)ccc2S(=O)(=O)N([C@H](C)CO)C[C@H]1C,-25,/,11,/
COc1ccc(CN(CC(=O)NCC2CCCO2)C(=O)CCC(=O)Nc2cc(C)on2)cc1 (configuration not stated),0,392*,/,1
CCC(=O)N1CC[C@H]2[C@@H]1c1cc(-c3ccc(F)cc3)ccc1N(C)[C@H]2CO,8,/,-19,/
O=C(c1ccc(Br)cc1)C(CN1CCOCC1)c1ccccc1 (configuration not stated),3,460*,6,-1
CCCN1[C@@H]2c3ccc(-c4ccncc4)c(=O)n3C[C@H]1[C@H](CO)[C@H]2C(=O)N1CCCCC1,-5,/,-8,/
Cc1ccc(-c2ccc3c(c2)O[C@@H](CN(C)C)[C@H](C)CN([C@H](C)CO)S3(=O)=O)cc1,0,/,-19,/
Cn1cnc(S(=O)(=O)N[C@H]2C=C[C@H](CC(=O)NCC3CC3)O[C@H]2CO)c1,4,/,9,/
O=C(Nc1ccc2c(c1)OCCO2)c1cc(F)c(F)cc1Cl,-2,-18,-3,/
CCN(CC)S(=O)(=O)c1cc(NC(=O)COC(=O)CCc2nc3ccccc3s2)ccc1C,1,363*,-3,0
O=S(=O)(Nc1ccc(-c2nc3cccnc3s2)cc1)c1cc(F)ccc1F,/,370*,10,-1
CCOC(=O)N1CCC(NC(=O)c2ccccc2C(=O)O)CC1,3,-17,-6,/
N#CCC(=O)N/N=C/c1ccc(OS(=O)(=O)c2ccccc2)cc1,-3,846*,/,-1
Cc1c(/C=N/NC(=O)C(C)(C)Oc2ccc(Cl)cc2)cnn1C,0,-25,11,/
CCOC(=O)CSc1nc2sc3c(c2c(=O)n1-c1ccc(OC)cc1)CCN(C)C3,3,-28,11,/
CCC(C)(C(=O)NC1CCCCC1)N(C(=O)c1ccccn1)c1ccccc1 (configuration not stated),/,6,/,/
SMILES,Cneo AK release,SUMO Mot1 rescue,Statin myotox sup,Yeast Mot1 SUMO
CN(C)S(=O)(=O)c1cccc(NC(=O)C(c2ccccc2)c2ccccc2)c1,0,404*,-29,0
CCOc1ccc(CCNC(=O)COC(=O)COc2ccc(C(C)=O)cc2)cc1OCC,1,+,7,-1
COc1ccccc1CNC(=O)CSc1ccc(-c2cccs2)nn1,/,14,/,/
Cc1noc(C)c1NC(=O)N[C@@H]1C=C[C@H](CC(=O)NCc2ccc(Cl)c(Cl)c2)O[C@H]1CO,-4,/,5,/
O=C(CCN1CCCCC1)N[C@H]1CC[C@H](CCNS(=O)(=O)c2ccc(F)cc2)O[C@H]1CO,-2,/,6,/
CO[C@H]1CN(C)C(=O)c2cc(NC(C)=O)ccc2OC[C@@H](C)N(Cc2ccccc2F)C[C@H]1C,2,/,-4,/
